Data as given in ChEMBL document CHEMBL5653631, “A Potent and Selective ULK1 Inhibitor Suppresses Autophagy and Sensitizes Cancer Cells to Nutrient Stress” (iScience, 2018).

Key:
[1] = molecular target: T1, G protein-coupled receptor kinase 3 (Homo sapiens) (UniProt P35626); assay: Inhibition of human recombinant BARK2 at 40 nM in presence of ATP by radiometric assay relative to control
T1 sequence (whole entry): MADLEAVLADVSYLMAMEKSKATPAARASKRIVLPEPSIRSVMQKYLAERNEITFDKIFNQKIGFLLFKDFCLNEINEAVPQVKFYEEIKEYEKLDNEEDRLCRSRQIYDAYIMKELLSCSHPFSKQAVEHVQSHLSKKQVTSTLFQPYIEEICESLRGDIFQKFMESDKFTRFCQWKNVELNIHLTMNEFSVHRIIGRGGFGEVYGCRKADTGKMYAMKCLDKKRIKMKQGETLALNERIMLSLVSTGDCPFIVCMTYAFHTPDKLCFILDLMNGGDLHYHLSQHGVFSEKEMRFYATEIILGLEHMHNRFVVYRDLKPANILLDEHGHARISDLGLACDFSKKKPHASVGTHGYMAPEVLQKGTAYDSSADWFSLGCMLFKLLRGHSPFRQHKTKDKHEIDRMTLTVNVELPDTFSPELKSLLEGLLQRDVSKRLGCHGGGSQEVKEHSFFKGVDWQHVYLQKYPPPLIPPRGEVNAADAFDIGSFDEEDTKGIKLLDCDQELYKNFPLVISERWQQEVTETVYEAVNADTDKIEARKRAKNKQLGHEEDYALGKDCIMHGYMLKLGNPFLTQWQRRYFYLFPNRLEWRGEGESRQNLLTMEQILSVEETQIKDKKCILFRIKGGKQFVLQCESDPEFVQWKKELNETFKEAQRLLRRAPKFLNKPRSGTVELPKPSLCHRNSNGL
Outline: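 Part of a radiometric in vitro activity panel of 327 recombinant human kinases. Each kinase was tested in duplicate at one inhibitor concentration. Activity remaining was expressed as a percentage of the vehicle control, and percent inhibition was taken as 100 minus that value.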

[2] = molecular target: T2, Serine/threonine-protein kinase Chk1 (Homo sapiens) (UniProt O14757); assay: Inhibition of human recombinant CHK1 at 40 nM related to control ULK1
T2 sequence (whole entry): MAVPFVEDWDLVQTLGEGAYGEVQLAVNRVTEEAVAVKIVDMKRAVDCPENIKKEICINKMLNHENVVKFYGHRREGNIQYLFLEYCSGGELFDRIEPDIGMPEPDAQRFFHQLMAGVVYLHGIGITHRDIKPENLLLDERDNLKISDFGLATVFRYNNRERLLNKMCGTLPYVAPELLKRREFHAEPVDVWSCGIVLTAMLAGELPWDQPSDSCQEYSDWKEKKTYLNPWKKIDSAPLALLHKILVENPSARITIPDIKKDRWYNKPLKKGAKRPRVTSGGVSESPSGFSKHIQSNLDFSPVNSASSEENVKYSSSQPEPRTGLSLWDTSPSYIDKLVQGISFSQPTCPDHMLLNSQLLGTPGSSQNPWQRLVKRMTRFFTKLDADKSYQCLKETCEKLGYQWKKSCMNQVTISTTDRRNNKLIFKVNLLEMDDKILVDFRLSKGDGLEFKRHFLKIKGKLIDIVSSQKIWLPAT

[3] = molecular target: Serine/threonine-protein kinase PLK2 (Homo sapiens) (UniProt Q9NYY3); assay: Inhibition of human recombinant PLK2 at 15 nM in presence of ATP by radiometric assay relative to control
Sequence of Serine/threonine-protein kinase PLK2 (Homo sapiens) (Q9NYY3 whole entry, looked up): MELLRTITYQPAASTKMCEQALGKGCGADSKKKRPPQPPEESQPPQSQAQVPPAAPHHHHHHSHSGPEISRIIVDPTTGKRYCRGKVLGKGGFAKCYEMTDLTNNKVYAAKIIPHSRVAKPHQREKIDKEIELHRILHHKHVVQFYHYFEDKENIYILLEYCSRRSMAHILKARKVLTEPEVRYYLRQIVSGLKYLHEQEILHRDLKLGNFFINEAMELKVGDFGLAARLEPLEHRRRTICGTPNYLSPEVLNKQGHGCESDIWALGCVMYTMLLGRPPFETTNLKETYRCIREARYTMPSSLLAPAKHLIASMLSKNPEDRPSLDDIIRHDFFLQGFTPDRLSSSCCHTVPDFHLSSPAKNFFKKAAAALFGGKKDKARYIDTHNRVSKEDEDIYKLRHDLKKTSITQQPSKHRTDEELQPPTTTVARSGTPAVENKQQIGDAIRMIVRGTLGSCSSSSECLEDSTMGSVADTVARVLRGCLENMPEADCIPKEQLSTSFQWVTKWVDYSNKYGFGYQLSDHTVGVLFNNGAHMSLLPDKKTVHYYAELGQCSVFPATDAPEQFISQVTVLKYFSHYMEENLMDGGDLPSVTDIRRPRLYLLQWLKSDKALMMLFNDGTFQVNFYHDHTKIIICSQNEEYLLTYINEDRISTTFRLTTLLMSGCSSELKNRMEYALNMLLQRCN

[4] = molecular target: T3, Serine/threonine-protein kinase TAO3 (Homo sapiens) (UniProt Q9H2K8); assay: Inhibition of human recombinant TAO3 at 15 nM in presence of ATP by radiometric assay relative to control
T3 sequence (whole entry): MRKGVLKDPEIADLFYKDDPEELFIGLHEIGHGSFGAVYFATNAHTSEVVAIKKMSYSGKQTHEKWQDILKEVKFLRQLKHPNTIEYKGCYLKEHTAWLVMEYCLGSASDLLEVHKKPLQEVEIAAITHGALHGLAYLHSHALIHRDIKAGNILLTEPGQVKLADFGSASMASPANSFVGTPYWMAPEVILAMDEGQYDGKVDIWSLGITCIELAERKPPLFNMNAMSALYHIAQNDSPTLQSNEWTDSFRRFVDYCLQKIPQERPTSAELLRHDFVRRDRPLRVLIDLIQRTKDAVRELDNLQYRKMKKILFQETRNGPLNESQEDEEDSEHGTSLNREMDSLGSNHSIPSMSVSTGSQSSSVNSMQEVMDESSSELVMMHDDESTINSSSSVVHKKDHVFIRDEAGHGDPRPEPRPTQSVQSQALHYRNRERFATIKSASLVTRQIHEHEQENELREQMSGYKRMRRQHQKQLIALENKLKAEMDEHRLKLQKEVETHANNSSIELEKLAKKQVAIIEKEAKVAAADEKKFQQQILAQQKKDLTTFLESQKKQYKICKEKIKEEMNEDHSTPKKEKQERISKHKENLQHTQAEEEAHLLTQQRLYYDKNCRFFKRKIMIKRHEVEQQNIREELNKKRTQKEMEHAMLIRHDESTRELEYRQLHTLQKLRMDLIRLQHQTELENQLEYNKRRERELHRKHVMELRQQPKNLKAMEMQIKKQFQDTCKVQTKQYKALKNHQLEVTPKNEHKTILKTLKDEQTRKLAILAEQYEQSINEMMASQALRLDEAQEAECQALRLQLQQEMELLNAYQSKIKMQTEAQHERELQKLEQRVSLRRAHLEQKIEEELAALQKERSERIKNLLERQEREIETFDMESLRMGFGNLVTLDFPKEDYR

Homo sapiens = species on record: Homo sapiens; assay: Inhibition of human recombinant ABL at 15 nM related to control ULK1
[5] = molecular target: Platelet-derived growth factor receptor beta (Homo sapiens) (UniProt P09619); assay: Inhibition of human recombinant PDGFRb at 15 nM related to control ULK1
Sequence of Platelet-derived growth factor receptor beta (Homo sapiens) (P09619 whole entry): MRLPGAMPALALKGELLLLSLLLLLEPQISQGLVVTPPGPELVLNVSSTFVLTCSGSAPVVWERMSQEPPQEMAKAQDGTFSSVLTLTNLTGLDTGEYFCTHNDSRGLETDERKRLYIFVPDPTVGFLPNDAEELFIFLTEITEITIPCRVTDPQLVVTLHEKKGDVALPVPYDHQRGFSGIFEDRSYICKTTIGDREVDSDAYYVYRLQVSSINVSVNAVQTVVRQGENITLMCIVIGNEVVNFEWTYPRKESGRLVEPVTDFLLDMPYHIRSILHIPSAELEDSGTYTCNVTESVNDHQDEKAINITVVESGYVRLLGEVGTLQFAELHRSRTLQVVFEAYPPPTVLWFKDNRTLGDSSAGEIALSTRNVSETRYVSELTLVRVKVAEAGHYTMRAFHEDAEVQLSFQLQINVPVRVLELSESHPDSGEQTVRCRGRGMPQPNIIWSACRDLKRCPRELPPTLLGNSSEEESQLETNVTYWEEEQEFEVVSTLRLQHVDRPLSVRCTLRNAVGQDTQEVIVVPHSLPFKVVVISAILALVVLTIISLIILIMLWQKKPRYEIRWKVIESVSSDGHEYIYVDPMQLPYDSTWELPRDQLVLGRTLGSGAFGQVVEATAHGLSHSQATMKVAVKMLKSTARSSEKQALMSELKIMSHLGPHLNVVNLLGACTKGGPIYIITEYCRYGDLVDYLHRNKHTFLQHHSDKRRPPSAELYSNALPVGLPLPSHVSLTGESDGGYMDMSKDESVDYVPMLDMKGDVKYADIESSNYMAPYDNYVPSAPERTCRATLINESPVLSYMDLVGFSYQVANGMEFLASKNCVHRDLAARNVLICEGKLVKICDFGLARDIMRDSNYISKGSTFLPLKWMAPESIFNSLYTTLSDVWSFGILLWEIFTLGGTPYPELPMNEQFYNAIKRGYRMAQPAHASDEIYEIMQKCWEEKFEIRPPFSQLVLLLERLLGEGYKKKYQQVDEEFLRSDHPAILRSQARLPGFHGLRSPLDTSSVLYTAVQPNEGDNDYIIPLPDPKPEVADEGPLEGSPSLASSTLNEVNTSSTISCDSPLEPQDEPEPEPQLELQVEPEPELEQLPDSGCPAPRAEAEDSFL

[6] = molecular target: Serine/threonine-protein kinase SIK3 (Homo sapiens) (UniProt Q9Y2K2); assay: Inhibition of human recombinant QSK at 15 nM related to control ULK1
Sequence of Serine/threonine-protein kinase SIK3 (Homo sapiens) (Q9Y2K2 whole entry, looked up): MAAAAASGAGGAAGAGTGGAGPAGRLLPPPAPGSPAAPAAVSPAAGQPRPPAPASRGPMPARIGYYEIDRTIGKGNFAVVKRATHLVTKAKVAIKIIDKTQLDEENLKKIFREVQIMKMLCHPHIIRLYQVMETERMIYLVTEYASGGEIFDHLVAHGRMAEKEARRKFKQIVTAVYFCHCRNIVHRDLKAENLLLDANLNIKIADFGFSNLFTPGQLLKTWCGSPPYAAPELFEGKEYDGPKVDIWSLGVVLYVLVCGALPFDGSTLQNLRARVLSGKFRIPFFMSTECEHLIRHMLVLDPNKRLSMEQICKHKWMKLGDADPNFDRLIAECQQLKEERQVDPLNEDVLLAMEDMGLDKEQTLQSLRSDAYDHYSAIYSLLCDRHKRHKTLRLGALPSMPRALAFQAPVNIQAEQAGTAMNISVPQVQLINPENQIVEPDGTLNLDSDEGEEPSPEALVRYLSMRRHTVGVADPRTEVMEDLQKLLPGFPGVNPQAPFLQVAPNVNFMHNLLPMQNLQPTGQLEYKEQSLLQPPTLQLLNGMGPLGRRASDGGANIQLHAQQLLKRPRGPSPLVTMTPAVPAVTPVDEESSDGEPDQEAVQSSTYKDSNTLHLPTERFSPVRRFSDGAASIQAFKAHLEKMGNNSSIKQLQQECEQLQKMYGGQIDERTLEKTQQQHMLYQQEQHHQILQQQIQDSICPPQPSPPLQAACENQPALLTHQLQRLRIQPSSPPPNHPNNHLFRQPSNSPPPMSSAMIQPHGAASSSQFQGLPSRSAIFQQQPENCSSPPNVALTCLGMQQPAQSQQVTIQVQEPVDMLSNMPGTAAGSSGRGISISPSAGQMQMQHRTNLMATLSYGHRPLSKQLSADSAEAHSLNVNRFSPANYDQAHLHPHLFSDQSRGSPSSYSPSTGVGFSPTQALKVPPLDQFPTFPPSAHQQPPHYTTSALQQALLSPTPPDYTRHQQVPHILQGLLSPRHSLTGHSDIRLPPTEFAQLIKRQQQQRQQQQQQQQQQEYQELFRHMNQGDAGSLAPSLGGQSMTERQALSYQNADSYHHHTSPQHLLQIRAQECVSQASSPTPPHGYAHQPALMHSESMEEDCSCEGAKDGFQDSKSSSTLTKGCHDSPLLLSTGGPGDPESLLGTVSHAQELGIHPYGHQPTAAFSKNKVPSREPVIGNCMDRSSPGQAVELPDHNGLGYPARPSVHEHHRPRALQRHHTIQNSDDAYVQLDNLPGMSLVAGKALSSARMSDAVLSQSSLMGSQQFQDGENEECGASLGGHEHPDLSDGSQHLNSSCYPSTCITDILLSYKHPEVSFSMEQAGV

[7] = molecular target: Receptor-interacting serine/threonine-protein kinase 2 (Homo sapiens) (UniProt O43353); assay: Inhibition of human recombinant RIPK2 at 15 nM related to control ULK1
Sequence of Receptor-interacting serine/threonine-protein kinase 2 (Homo sapiens) (O43353 whole entry): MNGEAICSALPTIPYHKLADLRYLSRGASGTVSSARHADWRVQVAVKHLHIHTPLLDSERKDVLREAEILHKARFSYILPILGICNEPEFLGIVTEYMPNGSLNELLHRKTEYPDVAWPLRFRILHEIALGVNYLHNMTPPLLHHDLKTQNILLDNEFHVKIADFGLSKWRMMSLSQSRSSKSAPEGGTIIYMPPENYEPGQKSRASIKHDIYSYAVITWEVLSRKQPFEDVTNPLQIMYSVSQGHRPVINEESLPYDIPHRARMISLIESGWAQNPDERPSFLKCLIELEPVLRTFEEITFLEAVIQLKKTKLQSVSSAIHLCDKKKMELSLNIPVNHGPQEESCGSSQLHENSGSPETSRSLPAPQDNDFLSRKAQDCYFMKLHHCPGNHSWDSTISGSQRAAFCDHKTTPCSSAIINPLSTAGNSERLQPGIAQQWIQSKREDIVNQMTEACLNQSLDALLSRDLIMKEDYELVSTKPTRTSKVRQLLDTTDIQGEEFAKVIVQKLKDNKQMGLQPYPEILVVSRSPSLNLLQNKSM

[8] = molecular target: Serine/threonine-protein kinase Chk2 (Homo sapiens) (UniProt O96017); assay: Inhibition of human recombinant CHK2 at 500 nM in presence of ATP by radiometric assay relative to control
[9] = molecular target: Wee1-like protein kinase (Homo sapiens) (UniProt P30291); assay: Inhibition of human recombinant Wee1 at 500 nM in presence of ATP by radiometric assay relative to control
Sequence of Wee1-like protein kinase (Homo sapiens) (P30291 whole entry, looked up): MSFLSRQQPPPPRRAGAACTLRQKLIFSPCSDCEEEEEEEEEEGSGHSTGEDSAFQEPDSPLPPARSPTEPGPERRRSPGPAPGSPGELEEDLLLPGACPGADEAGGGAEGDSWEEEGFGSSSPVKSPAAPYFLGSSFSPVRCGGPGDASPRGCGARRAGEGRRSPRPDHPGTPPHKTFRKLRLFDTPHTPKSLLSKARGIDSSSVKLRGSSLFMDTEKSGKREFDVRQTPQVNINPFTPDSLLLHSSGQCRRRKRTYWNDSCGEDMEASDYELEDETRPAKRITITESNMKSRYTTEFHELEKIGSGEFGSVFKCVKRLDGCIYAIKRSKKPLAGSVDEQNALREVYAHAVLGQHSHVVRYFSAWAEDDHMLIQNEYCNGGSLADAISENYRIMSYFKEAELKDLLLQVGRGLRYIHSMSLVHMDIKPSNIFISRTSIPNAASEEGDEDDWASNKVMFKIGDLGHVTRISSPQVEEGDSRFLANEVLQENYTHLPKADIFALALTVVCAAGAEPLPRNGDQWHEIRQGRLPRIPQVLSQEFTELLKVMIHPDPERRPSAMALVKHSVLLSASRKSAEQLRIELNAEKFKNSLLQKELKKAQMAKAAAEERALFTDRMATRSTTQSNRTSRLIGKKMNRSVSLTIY

[10] = molecular target: Fibroblast growth factor receptor 2 (Homo sapiens) (UniProt P21802); assay: Inhibition of human recombinant FGFR2 at 500 nM related to control ULK1
Sequence of Fibroblast growth factor receptor 2 (Homo sapiens) (P21802 22-821 limits assumed): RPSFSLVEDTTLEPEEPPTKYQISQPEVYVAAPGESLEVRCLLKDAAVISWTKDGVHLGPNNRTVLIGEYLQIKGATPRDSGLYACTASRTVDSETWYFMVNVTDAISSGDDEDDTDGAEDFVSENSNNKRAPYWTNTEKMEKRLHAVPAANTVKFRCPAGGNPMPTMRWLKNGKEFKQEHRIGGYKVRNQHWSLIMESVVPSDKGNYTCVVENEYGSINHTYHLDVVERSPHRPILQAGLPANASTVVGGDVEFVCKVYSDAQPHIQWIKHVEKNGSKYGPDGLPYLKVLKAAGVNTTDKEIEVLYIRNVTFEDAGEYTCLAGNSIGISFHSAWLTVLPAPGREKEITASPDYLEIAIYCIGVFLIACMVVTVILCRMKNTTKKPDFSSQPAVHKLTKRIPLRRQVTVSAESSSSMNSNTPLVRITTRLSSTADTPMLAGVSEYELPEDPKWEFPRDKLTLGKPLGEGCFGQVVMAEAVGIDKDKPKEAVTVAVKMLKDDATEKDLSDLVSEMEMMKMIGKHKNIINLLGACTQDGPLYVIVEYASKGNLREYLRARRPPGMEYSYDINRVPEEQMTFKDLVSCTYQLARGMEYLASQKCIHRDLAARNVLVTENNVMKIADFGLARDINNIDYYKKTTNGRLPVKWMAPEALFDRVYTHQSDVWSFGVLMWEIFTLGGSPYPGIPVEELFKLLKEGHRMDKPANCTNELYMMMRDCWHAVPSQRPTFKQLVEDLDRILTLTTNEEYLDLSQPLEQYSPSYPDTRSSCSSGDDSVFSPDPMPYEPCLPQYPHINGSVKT

[11] = molecular target: Insulin receptor-related protein (Homo sapiens) (UniProt P14616); assay: Inhibition of human recombinant IRR at 500 nM related to control ULK1
[12] = molecular target: Serine/threonine-protein kinase SIK3 (Homo sapiens) (UniProt Q9Y2K2); assay: Inhibition of human recombinant QSK at 500 nM related to control ULK1

O=C(N[C@@H](C1CC1)C(F)(F)F)c1cc(-c2cnn3cc(-c4ccc(F)cc4)cnc23)cs1
inhibition [1]: 7% | fold change (FC) [2]: 0

CC(C)[C@H](NC(=O)c1cc(-c2cnn3cc(-c4ccc(OCCN5CCCCC5)cc4)cnc23)cs1)C(F)(F)F
inhibition [3]: 4% | inhibition [4]: 1% | fold change (FC) (Homo sapiens): 0.93 | fold change (FC) [5]: 0 | fold change (FC) [6]: 0.98 | fold change (FC) [7]: 0.11

CNC(=O)c1ccccc1Oc1nc(Nc2cc(OC)c(OC)c(OC)c2)ncc1Br
inhibition [8]: 0% | inhibition [9]: 16% | fold change (FC) [10]: 0.28 | fold change (FC) [11]: 0.12 | fold change (FC) [12]: 0.11
